For the experiment, the target named is Beta-lactamase (Enterobacter cloacae, UniProt P05364). Briefly: Irreversible inhibition of Enterobacter cloacae P99 beta-lactamase using cephalothin as substrate by spectrophotometric analysis. Particulars: read-out: kon (M-1-s-1). The gist of the method:
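P99 class C β-lactamase (stock concentration by A280, ε 7.1 x 10⁴ M⁻¹cm⁻¹) incubated with inhibitor in 20 mM MOPS pH 7.5, 0.1% BSA, 25 °C. Aliquots diluted 1:50 into 300 μM cephalothin; initial rates followed at 270 nm over time. Titration: 150 nM enzyme with 0–2.0 μM inhibitor to end-point. Time-course and titration data fitted jointly to Scheme 2, k2 fixed at 100 s⁻¹, giving k1, k2/k3 and k_i.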

Each structure is given as a SMILES string.

The values below come from BindingDB's records for doi:10.1016/j.bmc.2019.02.023 (Wesleyan University, 2019).

Sequence of Beta-lactamase (P05364 whole entry): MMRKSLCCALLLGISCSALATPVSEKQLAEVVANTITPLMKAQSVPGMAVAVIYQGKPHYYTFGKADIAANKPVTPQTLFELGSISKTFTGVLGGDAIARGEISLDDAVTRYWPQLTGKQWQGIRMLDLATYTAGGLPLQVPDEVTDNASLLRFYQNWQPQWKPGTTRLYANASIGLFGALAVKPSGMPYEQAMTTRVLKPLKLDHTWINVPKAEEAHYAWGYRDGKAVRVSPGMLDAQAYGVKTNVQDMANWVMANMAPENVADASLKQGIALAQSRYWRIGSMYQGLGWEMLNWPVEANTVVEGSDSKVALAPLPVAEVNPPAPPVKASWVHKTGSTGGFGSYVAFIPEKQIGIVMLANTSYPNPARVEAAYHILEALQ

In general, kon refers to the rate constant with which the complex forms. Consider `CCCCOC(=O)NOC(=O)Oc1ccccc1`, for which the kon was 1100 M⁻¹ s⁻¹. On to `O=C(O)CCCCOC(=O)NOC(=O)Oc1ccccc1`, for which the kon is 8500 M⁻¹ s⁻¹. Regarding `N[C@H](CCCOC(=O)NOC(=O)Oc1ccccc1)C(=O)O`, the on-rate constant (kon) is 16000 M⁻¹ s⁻¹. `O=C(NOC(=O)Oc1ccccc1)OCc1ccccc1`: the kon was found to be 2000 M⁻¹ s⁻¹. Consider `O=C(NOC(=O)Oc1ccccc1)OCCc1ccccc1`, for which the kon worked out at 1400 M⁻¹ s⁻¹.
